# Columns and labels:
# Pseudomonas aeruginosa = experiment: Antimicrobial activity against Pseudomonas aeruginosa ATCC 27853 after 24 hrs by microdilution assay; format: functional
# How it was run: (§1)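 Broth microdilution MIC in Mueller-Hinton broth. Inocula came from 24 h broth cultures grown at 37 °C, were adjusted to 0.5 McFarland and diluted 1:100 in broth. Compounds were tested at final concentrations of 256 to 0.5 µg/mL, with gentamycin at 128 to 0.25 µg/mL. Sealed plates were incubated 24 h at 37 °C. MIC was the lowest concentration with no visible growth. Clear wells were subcultured onto Mueller-Hinton agar. Triplicate.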
# Bacillus cereus = experiment: Antimicrobial activity against Bacillus cereus ATCC 7064 after 24 hrs by microdilution assay; format: functional; how it was run: as §1
# Escherichia coli = experiment: Antimicrobial activity against Escherichia coli ATCC 23999 after 24 hrs by microdilution assay; format: functional; how it was run: as §1
# Staphylococcus aureus = experiment: Antimicrobial activity against Staphylococcus aureus ATCC 6538-P after 24 hrs by microdilution assay; format: functional; how it was run: as §1
# [1] = system: Staphylococcus epidermidis; experiment: Antimicrobial activity against Staphylococcus epidermidis ATCC 12228 after 24 hrs by microdilution assay; format: functional; how it was run: as §1
# Enterococcus faecalis = experiment: Antimicrobial activity against Enterococcus faecalis ATCC 29212 after 24 hrs by microdilution assay; format: functional; how it was run: as §1
# Salmonella enterica = experiment: Antimicrobial activity against Salmonella Typhimurium CCM 5445 after 24 hrs by microdilution assay; format: functional, Salmonella enterica subsp. enterica serovar Typhimurium; how it was run: as §1
# Klebsiella pneumoniae = experiment: Antimicrobial activity against Klebsiella pneumoniae CCM 2318 after 24 hrs by microdilution assay; format: functional; how it was run: as §1
Molecule,"MIC (Pseudomonas aeruginosa; ATCC 27853, 24 h)","MIC (Bacillus cereus; ATCC 7064, 24 h)","MIC (Escherichia coli; ATCC 23999, 24 h)",MIC (Staphylococcus aureus),"MIC ([1]; ATCC 12228, 24 h)","MIC (Enterococcus faecalis; ATCC 29212, 24 h)","MIC (Salmonella enterica; CCM 5445, 24 h)","MIC (Klebsiella pneumoniae; CCM 2318, 24 h)",MIC (Pseudomonas aeruginosa),MIC (Bacillus cereus),MIC (Escherichia coli),MIC [1],MIC (Enterococcus faecalis),MIC (Salmonella enterica; Salmonella enterica subsp. enterica serovar Typhimurium),MIC (Klebsiella pneumoniae)
C[C@@H]1O[C@@H](O[C@H]2[C@H](O)[C@@H](O)[C@H](O[C@H]3CC[C@]4(C)[C@H]5CC=C6[C@H]7CC(C)(C)CC[C@]7(C(=O)O[C@@H]7O[C@H](CO[C@@H]8O[C@H](CO)[C@@H](O)[C@H](O)[C@H]8O)[C@@H](O)[C@H](O)[C@H]7O)CC[C@@]6(C)[C@]5(C)CC[C@H]4C3(C)C)O[C@@H]2CO)[C@H](O)[C@H](O[C@@H]2OC[C@@H](O[C@@H]3OC[C@@H](O)[C@H](O)[C@H]3O)[C@H](O)[C@H]2O)[C@H]1O [SCOPOSIDE B],64 µg/mL,16 µg/mL,128 µg/mL,256 µg/mL,128 µg/mL,64 µg/mL,64 µg/mL,64 µg/mL,,,,,,,
GENTAMICIN,,,,1 µg/mL,,,,,2 µg/mL,4 µg/mL,1 µg/mL,1 µg/mL,16 µg/mL,1 µg/mL,4 µg/mL
C[C@@H]1O[C@@H](O[C@H]2[C@H](O[C@H]3CC[C@]4(C)[C@H]5CC=C6[C@H]7CC(C)(C)CC[C@]7(C(=O)O[C@@H]7O[C@H](CO[C@@H]8O[C@H](CO)[C@@H](O)[C@H](O)[C@H]8O)[C@@H](O)[C@H](O)[C@H]7O)CC[C@@]6(C)[C@]5(C)CC[C@H]4C3(C)C)OC[C@H](O)[C@@H]2O[C@@H]2OC[C@@H](O[C@@H]3O[C@H](CO)[C@@H](O)[C@H](O)[C@H]3O)[C@H](O)[C@H]2O)[C@H](O)[C@H](O[C@@H]2OC[C@@H](O)[C@H](O)[C@H]2O)[C@H]1O [SCOPOSIDE C],128 µg/mL,32 µg/mL,128 µg/mL,64 µg/mL,64 µg/mL,32 µg/mL,64 µg/mL,64 µg/mL,,,,,,,
C[C@@H]1O[C@@H](O[C@H]2[C@H](OC(=O)[C@]34CCC(C)(C)C[C@@H]3C3=CC[C@@H]5[C@@]6(C)CC[C@H](O[C@@H]7OC[C@H](O)[C@H](O)[C@H]7O)C(C)(C)[C@@H]6CC[C@@]5(C)[C@]3(C)CC4)O[C@H](CO[C@@H]3O[C@H](CO)[C@@H](O)[C@H](O)[C@H]3O)[C@@H](O)[C@@H]2O)[C@H](O)[C@H](O)[C@H]1O [SCOPOSIDE A],64 µg/mL,16 µg/mL,8 µg/mL,128 µg/mL,64 µg/mL,32 µg/mL,128 µg/mL,64 µg/mL,,,,,,,
